≈ marks a conversion by molar mass, not a printed value.
Tests used:
[1] = WHO-TDR: Cytotoxicity; assay type: toxicity, cell-based; conditions: human, MRC5 cells
Plasmodium falciparum K1 = assay: WHO-TDR: Malaria; assay type: functional, organism-based, Homo sapiens; conditions: Erythrocyte
In short: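 A diverse library of 10,000 compounds from Life Chemicals, filtered for drug-likeness and reactive groups, was screened against the intra-erythrocytic Plasmodium falciparum K1 strain in human red blood cells. Previously published standard procedures were followed, with a reference drug as positive control. Antiplasmodial potency is given as IC50.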

Trypanosoma cruzi = assay: WHO-TDR: Chagas disease; assay type: functional, organism-based, Homo sapiens; conditions: MRC5
In short: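 Intracellular amastigotes of the Trypanosoma cruzi Tulahuen CL2 beta-galactosidase strain, grown in MRC-5SV2 human lung fibroblast host cells, were tested in a whole-organism screen. The compounds came from a 10,000-member diverse Life Chemicals library that had been filtered for drug-likeness and reactive groups. Previously published standard procedures were followed, with a reference drug as positive control, and potency is reported as IC50.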

[2] = system: Trypanosoma brucei brucei; assay: WHO-TDR: Human African Trypanosomiasis (HAT); assay type: functional, organism-based; conditions: Squib-427
In short: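 A diverse library of 10,000 compounds from Life Chemicals, filtered for drug-likeness and reactive groups, was screened against bloodstream forms of Trypanosoma brucei Squib 427 strain in a whole-organism assay. Previously published standard procedures were followed, with reference drugs serving as positive controls. Antiparasitic potency is given as IC50.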

Leishmania infantum = assay: WHO-TDR: Leishmaniasis; assay type: functional, organism-based, Mus musculus; conditions: Macrophage
In short: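 A diverse library of 10,000 compounds from Life Chemicals, filtered for drug-likeness and reactive groups, was screened against whole organisms. The targets were intracellular amastigotes of Leishmania infantum MHOM/MA(BE)/67 growing in murine peritoneal macrophages. Previously published standard procedures were followed, with a reference drug as positive control. Antiparasitic potency is given as IC50.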

Schistosoma mansoni = assay: WHO-TDR: Schistosomiasis; assay type: functional; design: concentration or dose not given beside the values
In short: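 A diverse library of 10,000 compounds from Life Chemicals, filtered for drug-likeness and reactive groups, was screened against whole larval and/or adult Schistosoma mansoni worms of the Puerto Rican strain. Previously published standard procedures were followed, with a reference drug as positive control. Activity is given as percent inhibition and as IC50.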

Onchocerca lienalis = assay: WHO-TDR: Onchocerciasis; assay type: functional; design: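 at 12.5 µM on microfilariae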
In short: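 A diverse library of 10,000 compounds from Life Chemicals, filtered for drug-likeness and reactive groups, was screened against whole microfilariae of Onchocerca ochengi or Onchocerca lienalis. These animal pathogens served as stand-ins for the human parasite. Activity is given as percent inhibition and as IC50.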

| Compound | IC50 (Plasmodium falciparum K1) [µg/mL] | IC50 [2] [µg/mL] | IC50 (Leishmania infantum) [µg/mL] | IC50 [1] [µg/mL] | IC50 (Trypanosoma cruzi) [µg/mL] | % Inhibition (Schistosoma mansoni) [%] | % Inhibition (Onchocerca lienalis) [%] |
| --- | --- | --- | --- | --- | --- | --- | --- |
| Cc1cc(NC(=O)CSc2ccc3nnc(-c4cccs4)n3n2)no1 | 0.155 (≈ 0.416 µM) | > 11.2 | 4.29 (≈ 11.5 µM) | > 11.2 | 4.97 (≈ 13.4 µM) | 0 | 6.7 |
| O=C(CSc1ccc2nnc(-c3ccccn3)n2n1)NCC1CCCO1 (stereo not given) | 3.16 (≈ 8.53 µM) | 3.3 (≈ 8.9 µM) | 0.392 (≈ 1.06 µM) | > 11.1 | 5.24 (≈ 14.1 µM) | 0 | 0 |
| O=C(Cc1ccccc1)Nc1nnc(SCC(=O)NC2CCCC2)s1 | 0.609 (≈ 1.62 µM) | 0.382 (≈ 1.01 µM) | 3.96 (≈ 10.5 µM) | 3.82 (≈ 10.1 µM) | 4.16 (≈ 11.1 µM) | 0 | 6.7 |
| O=C(O)CCCCCN1C(=O)/C(=C\c2ccccc2O)SC1=S | > 10.5 | 4.06 (≈ 11.5 µM) | > 10.5 | > 10.5 | 0.653 (≈ 1.86 µM) | 0 | 6.7 |
| O=C(CSc1nc2ccccc2nc1O)Nc1ccccc1C(=O)c1ccccc1 | > 12.5 | > 12.5 | 1.97 (≈ 4.75 µM) | > 12.5 | > 12.5 | 0 | 26.7 |
| COc1ccc(-c2nnc(NC(=O)c3cccc(C(F)(F)F)c3)o2)cc1 | > 10.9 | > 10.9 | > 10.9 | 10.1 (≈ 27.9 µM) | 0.844 (≈ 2.32 µM) | 0 | 0 |
| CC(C)(C)c1ccc(C(=O)Nc2sccc2C(N)=O)cc1 | 2.68 (≈ 8.87 µM) | 0.633 (≈ 2.09 µM) | 1.95 (≈ 6.46 µM) | 4.3 (≈ 14.2 µM) | 2.41 (≈ 7.98 µM) | 0 | 13.3 |
| N#Cc1ccsc1NC(=O)C(c1ccccc1)c1ccccc1 | > 9.55 | > 9.55 | > 9.55 | > 9.55 | > 9.55 | 100 | 0 |
| CCOc1ccc(C(=O)Nc2nc3c(Cl)ccc(Cl)c3s2)cc1 | > 11 | > 11 | > 11 | > 11 | > 11 | 100 | 33.34 |
| Cc1c(Cl)ccc2sc(NC(=O)c3ccc(N(C)C)cc3)nc12 | > 10.4 | > 10.4 | > 10.4 | > 10.4 | > 10.4 | 0 | 50 |
| O=C(CSc1ccc2nnc(-c3ccncc3)n2n1)c1ccc(Cl)cc1 | 1.82 (≈ 4.75 µM) | 0.35 (≈ 0.917 µM) | 4.72 (≈ 12.4 µM) | 4.28 (≈ 11.2 µM) | 0.425 (≈ 1.11 µM) | 0 | 0 |
| O=C(Nc1nnc(SCc2ccccc2Cl)s1)C1CCCCC1 | 1.45 (≈ 3.95 µM) | 0.356 (≈ 0.967 µM) | 5.1 (≈ 13.9 µM) | > 11 | 4.94 (≈ 13.4 µM) | 0 | 0 |
| O=C(CSc1nnc(NC(=O)c2cc(Cl)ccc2Cl)s1)Nc1ccc2c(c1)OCO2 | 8.18 (≈ 16.9 µM) | 4.25 (≈ 8.8 µM) | 4.25 (≈ 8.8 µM) | 1.94 (≈ 4.02 µM) | 0.409 (≈ 0.847 µM) | 0 | 13.3 |
| Cc1csc(NC(=O)CSc2nnc(NC(=O)c3ccco3)s2)n1 | 1.14 (≈ 3 µM) | 4.74 (≈ 12.4 µM) | 4.74 (≈ 12.4 µM) | 5.73 (≈ 15 µM) | 5.1 (≈ 13.4 µM) | 0 | 0 |

More lines, main results first:

| IC50 (Plasmodium falciparum K1) [µg/mL] | IC50 [2] [µg/mL] | IC50 (Leishmania infantum) [µg/mL] | Compound | IC50 [1] [µg/mL] | IC50 (Trypanosoma cruzi) [µg/mL] | % Inhibition (Schistosoma mansoni) [%] | % Inhibition (Onchocerca lienalis) [%] |
| --- | --- | --- | --- | --- | --- | --- | --- |
| 4.01 (≈ 9.02 µM) | 0.396 (≈ 0.891 µM) | 4.22 (≈ 9.49 µM) | CCOC(=O)c1c(NC(=O)C2COc3ccccc3O2)sc2c1CC(C)(C)NC2(C)C (stereo not given) | 5.73 (≈ 12.9 µM) | 4.1 (≈ 9.22 µM) | 91.7 | 0 |
| > 12.9 | > 12.9 | > 12.9 | CCOC(=O)N1CCc2c(sc(NC(=O)C3COc4ccccc4O3)c2C(N)=O)C1 (stereo not given) | > 12.9 | > 12.9 | 66 | 13.3 |
| 0.848 (≈ 2.04 µM) | 0.237 (≈ 0.572 µM) | 4.16 (≈ 10 µM) | CCOC(=O)CNC(=O)CSc1nnc(NC(=O)c2ccccc2Cl)s1 | 3.81 (≈ 9.19 µM) | 4.41 (≈ 10.6 µM) | 0 | 13.3 |
| > 12.9 | 0.216 (≈ 0.503 µM) | > 12.9 | COC(=O)c1c(NC(=O)c2nc3ccccc3s2)sc2c1CC(C)(C)NC2(C)C | > 12.9 | > 12.9 | 0 | -1 |
| 1.36 (≈ 3 µM) | 0.377 (≈ 0.831 µM) | 0.43 (≈ 0.948 µM) | CCOC(=O)N1CCc2c(sc(NC(=O)c3ccco3)c2-c2nc3ccccc3s2)C1 | 4.51 (≈ 9.95 µM) | 0.455 (≈ 1 µM) | 58.7 | 73.3 |
| > 15 | > 15 | > 15 | C=CCn1/c(=N/C(=O)c2ccccc2I)sc2cc(S(C)(=O)=O)ccc21 | > 15 | > 15 | 100 | 20 |
| > 14.9 | > 14.9 | > 14.9 | CCOC(=O)Cn1/c(=N/C(=O)c2ccccc2Br)sc2cc(S(C)(=O)=O)ccc21 | > 14.9 | > 14.9 | 100 | 0 |
| > 10.2 | > 10.2 | > 10.2 | CCn1/c(=N\C(=O)c2ccc(C(C)=O)cc2)sc2cc(C)ccc21 | > 10.2 | 0.321 (≈ 0.948 µM) | 0 | 80 |
| 2.22 (≈ 7.11 µM) | 2.66 (≈ 8.52 µM) | 3.03 (≈ 9.71 µM) | CN(C(=O)CN1CC(=O)Oc2ccccc21)c1ccc(O)cc1 | 2.96 (≈ 9.49 µM) | 0.548 (≈ 1.75 µM) | 0 | 20 |
| > 11.4 | > 11.4 | 0.413 (≈ 0.971 µM) | C#CCn1/c(=N/C(=O)CN2C(=O)c3ccccc3C2=O)sc2c3ccccc3ccc21 | > 11.4 | > 11.4 | 0 | 13.3 |
| 9.4 (≈ 20.2 µM) | > 9.4 | 0.304 (≈ 0.654 µM) | CCOC(=O)Cn1/c(=N/C(=O)c2ccc(N3C(=O)CCC3=O)cc2)sc2c(C)cc(C)cc21 | > 9.4 | > 9.4 | 0 | 13.3 |
| 0.126 (≈ 0.297 µM) | 3.87 (≈ 9.15 µM) | 4.06 (≈ 9.62 µM) | O=C(CCS(=O)(=O)c1ccccc1)Nc1nc(-c2cccc3ccccc23)cs1 | 1.67 (≈ 3.96 µM) | 0.657 (≈ 1.55 µM) | 0 | 6.7 |
| > 9.73 | 0.487 (≈ 0.971 µM) | 4.87 (≈ 9.71 µM) | CN(CC1CCCO1)S(=O)(=O)c1ccc(C(=O)Nc2nc3c(s2)CSc2ccccc2-3)cc1 (stereo not given) | 3 (≈ 5.99 µM) | 0.521 (≈ 1.04 µM) | 41.7 | 13.3 |
| > 7 | 0.312 (≈ 0.971 µM) | > 7 | CC(C)c1ccc2nc(NC(=O)c3ccc(C#N)cc3)sc2c1 | > 7 | > 7 | 0 | 0 |
| 4.26 (≈ 8.71 µM) | 3.69 (≈ 7.54 µM) | > 9.82 | CN(CC1CCCO1)S(=O)(=O)c1ccc(C(=O)Nc2nc3cc4c(cc3s2)OCCO4)cc1 (stereo not given) | > 9.82 | 5.16 (≈ 10.5 µM) | 100 | 20 |
| 3.64 (≈ 7.61 µM) | 4.66 (≈ 9.73 µM) | > 14.4 | COc1ccc(C(=O)Nc2nnc(SCC(=O)NCc3ccccc3Cl)s2)c(OC)c1 | > 14.4 | > 14.4 | 100 | 0 |
| 0.324 (≈ 0.657 µM) | 0.435 (≈ 0.882 µM) | 4.24 (≈ 8.61 µM) | COC(=O)c1ccc(NC(=O)CSc2nnc(NC(=O)c3cc(Cl)ccc3OC)s2)cc1 | 4.1 (≈ 8.31 µM) | 4.49 (≈ 9.11 µM) | 16.7 | 0 |
| 1.16 (≈ 2.2 µM) | 0.483 (≈ 0.911 µM) | 0.791 (≈ 1.49 µM) | Cc1onc(-c2ccccc2Cl)c1C(=O)Nc1nnc(SCC(=O)Nc2ccc3c(c2)OCO3)s1 | 2.1 (≈ 3.96 µM) | 3.2 (≈ 6.05 µM) | 0 | 13.3 |
| 0.653 (≈ 1.35 µM) | 0.45 (≈ 0.933 µM) | 4.55 (≈ 9.44 µM) | O=C(CSc1nnc(NC(=O)c2ccccc2C(F)(F)F)s1)Nc1ccc2c(c1)OCO2 | 3.97 (≈ 8.23 µM) | 4.76 (≈ 9.86 µM) | 0 | 0 |
| 1.2 (≈ 2.82 µM) | 0.383 (≈ 0.902 µM) | 5.12 (≈ 12 µM) | O=C(CSc1nnc(NC(=O)c2cccs2)s1)NCc1ccccc1Cl | 4.21 (≈ 9.91 µM) | 4.32 (≈ 10.2 µM) | 16.7 | 13.3 |
| 0.398 (≈ 0.755 µM) | 0.352 (≈ 0.668 µM) | 4.54 (≈ 8.61 µM) | COc1ccc(CCNC(=O)CSc2nnc(NC(=O)c3cc(Cl)ccc3Cl)s2)cc1OC | 0.526 (≈ 0.997 µM) | 0.239 (≈ 0.452 µM) | 8.3 | 13.3 |

Reference: ChEMBL document CHEMBL2093137, “WHO-TDR NTD Screening”
